Measurements: ChEMBL document CHEMBL1154716, “Synthesis of some new S-triazine based chalcones and their derivatives as potent antimicrobial agents” (2010)
Converted amounts (≈) assume the structure as drawn. The source made the active and inactive calls. No cut-off for these calls is given here.

What was measured:
Enterobacter cloacae [1] = assay: Antimicrobial activity against Enterobacter cloacae at 10 ug/disk after 24 hrs by disk diffusion assay; assay type: functional
In short: (§1)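 Disc diffusion on 4 mm filter discs. Bacteria are grown overnight in LB at 28 C, then adjusted in saline to 1.0 × 10^5 cfu/ml. The suspension is mixed into top agar over peptone agar plates. Plates are incubated 24 h at 28 C, and growth-inhibition zone diameter is measured. Streptomycin and ampicillin controls are applied from a 1 mg/ml stock. Tests are done in duplicate.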

Micrococcus flavus [2] = assay: Antimicrobial activity against Micrococcus flavus at 1 umol/spot after 18 hrs by TLC-bioautographic method; assay type: functional
In short: (§2)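 TLC bioautography. Samples are spotted on silica gel TLC plates, then sprayed with bacteria (1.0 × 10^5 cfu/ml) in tryptic soy broth. Plates are incubated 18 h at 37 C and sprayed with 3% aqueous p-iodonitrotetrazolium violet. After a further 3 h, growth is stopped with 70% EtOH. White zones on a pink background are scored as inhibition-zone diameter with standard errors.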

Enterobacter cloacae [3] = assay: Antimicrobial activity against Enterobacter cloacae after 24 hrs by microdilution technique; assay type: functional
In short: (§3)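 Broth microdilution in LB medium. Inoculum is 1.0 × 10^4 cfu per well, from a saline-adjusted suspension of 1.0 × 10^5 cfu/ml. Compounds are dissolved in DMSO. Incubated 24 h at 28 C. MIC is the lowest concentration with no visible growth under a binocular microscope. MBC is read by subculture into fresh broth for 72 h, with no growth taken as 99.5% kill. OD is read at 655 nm.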

Salmonella typhimurium [4] = assay: Antimicrobial activity against Salmonella Typhimurium at 1 umol/disk after 24 hrs by disk diffusion assay; assay type: functional, organism-based; details: Salmonella enterica subsp. enterica serovar Typhimurium; in short: as §1
Micrococcus flavus [5] = assay: Antimicrobial activity against Micrococcus flavus at 10 ug/disk after 24 hrs by disk diffusion assay; assay type: functional; details: for zone of inhibition at 10 µg/disc: read-out: IZ; in short: as §1
Bacillus cereus [6] = assay: Antimicrobial activity against Bacillus cereus at 1 umol/disk after 24 hrs by disk diffusion assay; assay type: functional; in short: as §1
Enterobacter cloacae [7] = assay: Antimicrobial activity against Enterobacter cloacae at 1 umol/spot after 18 hrs by TLC-bioautographic method; assay type: functional; in short: as §2
Salmonella typhimurium [8] = assay: Antimicrobial activity against Salmonella Typhimurium at 10 ug/disk after 24 hrs by disk diffusion assay; assay type: functional, organism-based; details: Salmonella enterica subsp. enterica serovar Typhimurium; in short: as §1
Staphylococcus aureus [9] = assay: Antimicrobial activity against Staphylococcus aureus at 1 umol/disk after 24 hrs by disk diffusion assay; assay type: functional; in short: as §1
Bacillus cereus [10] = assay: Antimicrobial activity against Bacillus cereus at 1 umol/spot after 18 hrs by TLC-bioautographic method; assay type: functional; in short: as §2
Staphylococcus aureus [11] = assay: Antimicrobial activity against Staphylococcus aureus after 24 hrs by microdilution technique; assay type: functional; in short: as §3
Pseudomonas aeruginosa [12] = assay: Antimicrobial activity against Pseudomonas aeruginosa at 1 umol/spot after 18 hrs by TLC-bioautographic method; assay type: functional; in short: as §2
Bacillus cereus [13] = assay: Antimicrobial activity against Bacillus cereus after 24 hrs by microdilution technique; assay type: functional; in short: as §3
Salmonella typhimurium [14] = assay: Antimicrobial activity against Salmonella Typhimurium at 1 umol/spot after 18 hrs by TLC-bioautographic method; assay type: functional; in short: as §2
Listeria monocytogenes [15] = assay: Antimicrobial activity against Listeria monocytogenes at 1 umol/disk after 24 hrs by disk diffusion assay; assay type: functional; in short: as §1
Listeria monocytogenes [16] = assay: Antimicrobial activity against Listeria monocytogenes after 24 hrs by microdilution technique; assay type: functional; in short: as §3
Escherichia coli [17] = assay: Antimicrobial activity against Escherichia coli at 1 umol/spot after 18 hrs by TLC-bioautographic method; assay type: functional; in short: as §2
Listeria monocytogenes [18] = assay: Antimicrobial activity against Listeria monocytogenes at 1 umol/spot after 18 hrs by TLC-bioautographic method; assay type: functional; in short: as §2
Escherichia coli [19] = assay: Antimicrobial activity against Escherichia coli at 1 umol/disk after 24 hrs by disk diffusion assay; assay type: functional; in short: as §1
Pseudomonas aeruginosa [20] = assay: Antimicrobial activity against Pseudomonas aeruginosa at 10 ug/disk after 24 hrs by disk diffusion assay; assay type: functional; details: for zone of inhibition at 10 µg/disc: read-out: IZ; in short: as §1
Bacillus cereus [21] = assay: Antimicrobial activity against Bacillus cereus at 10 ug/disk after 24 hrs by disk diffusion assay; assay type: functional; in short: as §1
Micrococcus flavus [22] = assay: Antimicrobial activity against Micrococcus flavus at 1 umol/disk after 24 hrs by disk diffusion assay; assay type: functional; in short: as §1
Staphylococcus aureus [23] = assay: Antimicrobial activity against Staphylococcus aureus at 10 ug/disk after 24 hrs by disk diffusion assay; assay type: functional; in short: as §1
Escherichia coli [24] = assay: Antimicrobial activity against Escherichia coli after 24 hrs by microdilution technique; assay type: functional; in short: as §3
Micrococcus flavus [25] = assay: Antimicrobial activity against Micrococcus flavus after 24 hrs by microdilution technique; assay type: functional; in short: as §3
Escherichia coli [26] = assay: Antimicrobial activity against Escherichia coli at 10 ug/disk after 24 hrs by disk diffusion assay; assay type: functional; details: for zone of inhibition at 10 µg/disc: read-out: IZ; in short: as §1
Enterobacter cloacae [27] = assay: Antimicrobial activity against Enterobacter cloacae at 1 umol/disk after 24 hrs by disk diffusion assay; assay type: functional; in short: as §1
Listeria monocytogenes [28] = assay: Antimicrobial activity against Listeria monocytogenes at 10 ug/disk after 24 hrs by disk diffusion assay; assay type: functional; in short: as §1
Salmonella typhimurium [29] = assay: Antimicrobial activity against Salmonella Typhimurium after 24 hrs by microdilution technique; assay type: functional, Salmonella enterica subsp. enterica serovar Typhimurium; details: Salmonella enterica; in short: as §3
Staphylococcus aureus [30] = assay: Antimicrobial activity against Staphylococcus aureus at 1 umol/spot after 18 hrs by TLC-bioautographic method; assay type: functional; in short: as §2
Pseudomonas aeruginosa [31] = assay: Antimicrobial activity against Pseudomonas aeruginosa after 24 hrs by microdilution technique; assay type: functional; in short: as §3
Pseudomonas aeruginosa [32] = assay: Antimicrobial activity against Pseudomonas aeruginosa at 1 umol/disk after 24 hrs by disk diffusion assay; assay type: functional; in short: as §1
[33] = Salmonella enterica subsp. enterica serovar Typhimurium

Row | MIC (Enterobacter cloacae [3]) [µM] | MIC (Staphylococcus aureus [11]) [µM] | MIC (Bacillus cereus [13]) [µM] | MIC (Listeria monocytogenes [16]) [µM] | SMILES | inhibition zone (IZ) (Micrococcus flavus [2]) | MBC (Enterobacter cloacae [3]) [µM] | inhibition zone (IZ) (Salmonella typhimurium [4]) | inhibition zone (IZ) (Enterobacter cloacae [7]) [millimeter] | inhibition zone (IZ) (Salmonella typhimurium [8]) | inhibition zone (IZ) (Bacillus cereus [10]) [millimeter] | MBC (Staphylococcus aureus [11]) [µM] | inhibition zone (IZ) (Pseudomonas aeruginosa [12]) | MBC (Bacillus cereus [13]) [µM] | inhibition zone (IZ) (Listeria monocytogenes [15]) | MBC (Listeria monocytogenes [16]) [µM] | inhibition zone (IZ) (Escherichia coli [17]) | inhibition zone (IZ) (Listeria monocytogenes [18]) [millimeter] | inhibition zone (IZ) (Escherichia coli [19]) | inhibition zone (IZ) (Micrococcus flavus [22]) | MBC (Escherichia coli [24]) [µM] | further results
1 | 211 (≈ 100 µg/mL) | 422 (≈ 200 µg/mL) | 211 (≈ 100 µg/mL) | 422 (≈ 200 µg/mL) | O=C(/C=C/c1ccco1)c1ccc(Nc2nc(Nc3ccccc3)nc(Nc3ccccc3)n2)cc1 | 0.07 millimeter | 422 (≈ 200 µg/mL) | inactive | 0.08 | inactive | 0.07 | 844 (≈ 400 µg/mL) | inactive | 422 (≈ 200 µg/mL) | inactive | 844 (≈ 400 µg/mL) | 0.08 millimeter | 0.08 | 0.04 millimeter | 0.04 millimeter | 422 (≈ 200 µg/mL) | inhibition zone (IZ) (Enterobacter cloacae [1]): inactive; zone of inhibition at 10 µg/disc (Micrococcus flavus [5]): 8 mm; inhibition zone (IZ) (Bacillus cereus [6]): inactive; inhibition zone (IZ) (Staphylococcus aureus [9]): inactive; inhibition zone (IZ) (Salmonella typhimurium [14]; [33]): inactive; zone of inhibition at 10 µg/disc (Pseudomonas aeruginosa [20]): 6 mm; inhibition zone (IZ) (Bacillus cereus [21]): inactive; inhibition zone (IZ) (Staphylococcus aureus [23]): inactive; MIC (Escherichia coli [24]): 211 µM (≈ 100 µg/mL); MBC (Micrococcus flavus [25]): 844 µM (≈ 400 µg/mL); MIC (Micrococcus flavus [25]): 422 µM (≈ 200 µg/mL); zone of inhibition at 10 µg/disc (Escherichia coli [26]): 8 mm; inhibition zone (IZ) (Enterobacter cloacae [27]): inactive; inhibition zone (IZ) (Listeria monocytogenes [28]): inactive; MBC (Salmonella typhimurium [29]): 422 µM (≈ 200 µg/mL); MIC (Salmonella typhimurium [29]): 211 µM (≈ 100 µg/mL); inhibition zone (IZ) (Staphylococcus aureus [30]): 0.08 millimeter; MBC (Pseudomonas aeruginosa [31]): 422 µM (≈ 200 µg/mL); MIC (Pseudomonas aeruginosa [31]): 211 µM (≈ 100 µg/mL)
2 | 172 (≈ 100 µg/mL) | 172 (≈ 100 µg/mL) | 43 (≈ 25 µg/mL) | 258 (≈ 150 µg/mL) | CN[C@@H]1[C@H](O[C@H]2[C@H](O[C@H]3[C@H](O)[C@@H](O)[C@H](N=C(N)N)[C@@H](O)[C@@H]3N=C(N)N)O[C@@H](C)[C@]2(O)C=O)O[C@@H](CO)[C@H](O)[C@H]1O [STREPTOMYCIN] | 0.05 millimeter | 344 (≈ 200 µg/mL) | inactive | 0.07 | inactive | 0.08 | 344 (≈ 200 µg/mL) | 0.08 millimeter | 86 (≈ 50 µg/mL) | inactive | 516 (≈ 300 µg/mL) | 0.06 millimeter | 0.08 | 0.06 millimeter | 0.1 millimeter | 344 (≈ 200 µg/mL) | zone of inhibition at 10 µg/disc (Enterobacter cloacae [1]; read-out: IZ): 12 mm; zone of inhibition at 10 µg/disc (Micrococcus flavus [5]): 20 mm; inhibition zone (IZ) (Salmonella typhimurium [14]): 0.08 millimeter; inhibition zone (IZ) (Pseudomonas aeruginosa [32]): inactive; inhibition zone (IZ) (Pseudomonas aeruginosa [20]): inactive; zone of inhibition at 10 µg/disc (Bacillus cereus [21]; read-out: IZ): 18 mm; zone of inhibition at 10 µg/disc (Staphylococcus aureus [23]; read-out: IZ): 13 mm; MIC (Escherichia coli [24]): 172 µM (≈ 100 µg/mL); MBC (Micrococcus flavus [25]): 172 µM (≈ 100 µg/mL); MIC (Micrococcus flavus [25]): 86 µM (≈ 50 µg/mL); zone of inhibition at 10 µg/disc (Escherichia coli [26]): 10 mm; inhibition zone (IZ) (Listeria monocytogenes [28]): inactive; MBC (Salmonella typhimurium [29]): 344 µM (≈ 200 µg/mL); MIC (Salmonella typhimurium [29]): 172 µM (≈ 100 µg/mL); inhibition zone (IZ) (Staphylococcus aureus [30]): 0.04 millimeter; MBC (Pseudomonas aeruginosa [31]): 344 µM (≈ 200 µg/mL); MIC (Pseudomonas aeruginosa [31]): 172 µM (≈ 100 µg/mL)
3 | 268 (≈ 138 µg/mL) | 134 (≈ 69 µg/mL) | 134 (≈ 69 µg/mL) | 268 (≈ 138 µg/mL) | COc1ccccc1/C=C/C(=O)c1ccc(Nc2nc(Nc3ccccc3)nc(Nc3ccccc3)n2)cc1 | inactive | 536 (≈ 276 µg/mL) | inactive | 0.08 | inactive | 0.06 | 268 (≈ 138 µg/mL) | inactive | 268 (≈ 138 µg/mL) | inactive | 536 (≈ 276 µg/mL) | inactive | 0.08 | inactive | inactive | 268 (≈ 138 µg/mL) | inhibition zone (IZ) (Enterobacter cloacae [1]): inactive; inhibition zone (IZ) (Micrococcus flavus [5]): inactive; inhibition zone (IZ) (Bacillus cereus [6]): inactive; inhibition zone (IZ) (Staphylococcus aureus [9]): inactive; inhibition zone (IZ) (Salmonella typhimurium [14]; [33]): inactive; zone of inhibition at 10 µg/disc (Pseudomonas aeruginosa [20]): 6 mm; inhibition zone (IZ) (Bacillus cereus [21]): inactive; inhibition zone (IZ) (Staphylococcus aureus [23]): inactive; MIC (Escherichia coli [24]): 134 µM (≈ 69 µg/mL); MBC (Micrococcus flavus [25]): 536 µM (≈ 276 µg/mL); MIC (Micrococcus flavus [25]): 268 µM (≈ 138 µg/mL); inhibition zone (IZ) (Escherichia coli [26]): inactive; inhibition zone (IZ) (Enterobacter cloacae [27]): inactive; inhibition zone (IZ) (Listeria monocytogenes [28]): inactive; MBC (Salmonella typhimurium [29]): 536 µM (≈ 276 µg/mL); MIC (Salmonella typhimurium [29]): 268 µM (≈ 138 µg/mL); inhibition zone (IZ) (Staphylococcus aureus [30]): 0.07 millimeter; MBC (Pseudomonas aeruginosa [31]): 536 µM (≈ 276 µg/mL); MIC (Pseudomonas aeruginosa [31]): 268 µM (≈ 138 µg/mL)
